Source: PubChem BioAssay (The Scripps Research Institute Molecular Screening Center)
A selection: hits, their analogues and other compounds. The true share with any hit is near 4%.
OX1R antag-1 – OX1R (HCRTR1) antagonists, primary screen, fluorescence, CHO/OX1R cells, Fluo-8 calcium, orexin A; Fluo-8 calcium fluorescence; inhibition, % at 5 µM; 0.43% of 330,000 active; AID 434989, 2010;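 active means inhibition above its plate's threshold, mean inhibition of all tested compounds on the plate plus 3 SD, cut at about 37% in these data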;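 further: 0% = orexin A challenge wells and 100% = SB-334867-A antagonist wells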
Target sequence (O43613 whole entry, looked up): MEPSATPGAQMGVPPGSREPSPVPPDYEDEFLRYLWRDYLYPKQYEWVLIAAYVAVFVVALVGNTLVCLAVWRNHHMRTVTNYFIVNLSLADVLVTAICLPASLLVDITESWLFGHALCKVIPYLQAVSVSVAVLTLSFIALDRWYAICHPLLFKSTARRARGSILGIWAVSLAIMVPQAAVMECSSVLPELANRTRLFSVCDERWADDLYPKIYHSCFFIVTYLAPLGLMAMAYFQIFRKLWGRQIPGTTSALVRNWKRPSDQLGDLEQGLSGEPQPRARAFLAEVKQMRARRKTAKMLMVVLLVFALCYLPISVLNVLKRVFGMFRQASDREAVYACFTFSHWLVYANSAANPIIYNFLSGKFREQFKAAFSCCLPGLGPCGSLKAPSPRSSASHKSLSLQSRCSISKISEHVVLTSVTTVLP
TAAR1 antag – human TAAR1 antagonists, primary screen, Fluo-8 calcium fluorescence, CHO RD-HGA16 cells; Trace amine-associated receptor 1 (Homo sapiens), Q96RJ0; 1.5% of 360,000 active; inhibition, % at 3 µM; antagonist;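 active means inhibition above a per-plate cutoff, the mean inhibition of test compounds on that plate plus 3 SD, cut at about 49% in these data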;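 further: 0% = DMSO plus EC80 beta-PEA response and 100% = DMSO alone without agonist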
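Assay system: RD-HGA16 CHO cells with stable hTAAR1 and Gα16 / Reagent: EC80 β-phenethylamine stimulus / Doses: 3 µM, single point / Timing: dye loading 75 min at 37 °C, then 30 min room temperature / Measured by: Fluo-8 intracellular calcium dye fluorescence, real-time kinetic reads / Controls: vehicle wells and EC80 agonist wells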
OX1R antag-2 – antagonists of human orexin 1 receptor (OX1R). OX1R-expressing cells, FRET antagonist read-out. inhibition, % at 6.6 µM. 1.8% of 330,000 active. AID 485270, 2010; in the data active means inhibition mostly above about 38%, no sharp cut-off; inactive means mostly below about 40%;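 further: 0% = agonist challenge alone and 100% = reference antagonist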
CHO parental Ca – ATP-evoked calcium signal inhibitors, parental CHO, primary screen, counter-screen for OX1R antagonist project, cell-based, fluorescence, Fluo-8 calcium dye; inhibition, % at 5.6 µM; parental CHO-K1, ATP-induced calcium, Fluo-8 fluorescence; 0.63% of 330,000 active;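 active means inhibition above that plate's mean sample inhibition plus 3 SD, cut at about 26% in these data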;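 further: 0% = ATP-challenged DMSO wells and 100% = DMSO wells without ATP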
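Measured by: calcium-sensitive Fluo-8 fluorescence / Test system: CHO parental line / Controls: ATP-challenged DMSO wells low, unchallenged DMSO wells high / Measure: % inhibition / Compound: single nominal dose of 5.6 µM per compound / Replicates: single well per compound, no replicates / Reagent: ATP as calcium-mobilizing challenge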
TAAR1 agonist – human TAAR1 agonists, primary screen, Fluo-8 calcium fluorescence, CHO RD-HGA16 cells; AID 624467, 2012; activation, % at 3 µM; 0.99% of 360,000 active; vehicle wells 0%, saturating PEA agonist 100%;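 active means activation above the mean activation of all test compounds in the run plus 3 SD, cut at about 38% in these data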
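Signal – calcium-sensitive Fluo-8 signal, excitation 470-495, emission 515-575 nm · System – RD-HGA16 (CHO) cells co-expressing Gα16 and hTAAR1 · Incubation – 17-24 h seeding, 75 min 37 °C dye, 30 min RT · Compound dosing – 3 µM single concentration · Repeats – no replicates (n 1)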
* hit, by the source's call; / = no result given.

SMILES | OX1R antag-1 | TAAR1 antag | OX1R antag-2 | CHO parental Ca | TAAR1 agonist
CCN(Cc1nc2cc(Cl)ccc2c(=O)[nH]1)C(=O)c1nn(C)c(=O)c2ccccc12 | -15 | 7 | 38* | -12 | 2
Cc1ccc(C(C(=O)NCc2ccc(F)cc2)N(CCCO)C(=O)C2COc3ccccc3O2)o1 (stereo not drawn) | -41 | 52* | 11 | -11 | 16
Cc1c(N=C2N=C(NC(=O)Nc3ccc(Cl)cc3)c3ccccc32)c(=O)n(-c2ccccc2)n1C | -29 | -4 | 24 | -16 | 3
Cc1ccc(-n2[nH]c3c4c(ccc3c2=O)C(=O)c2ccccc2C4=O)cc1 | -4 | -8 | 9 | -5 | 1
CC(=O)c1cccc(NC(=S)NC(=O)Cc2ccccc2)c1 | -32 | 3 | 28 | -18 | 15
Cc1ccc(C)c(C(=O)N(Cc2nc(-c3ccc(Cl)cc3)no2)C(C)C)c1 | -31 | -8 | 28 | 36* | -1
COc1cccc(OCC(=O)N(Cc2nc(-c3ccc(Cl)cc3)no2)C(C)C)c1 | -10 | -20 | 47* | -16 | 1
O=C1/C(=C\c2ccc(Br)o2)SC(=Nc2ccccc2)N1c1ccccc1 | -16 | 5 | 62* | -15 | 5
COc1cc(-c2cc(C(=O)Nc3cc(S(=O)(=O)N4CCOCC4)ccc3O)c3ccccc3n2)cc(OC)c1OC | 11 | 51* | 1 | -6 | 1
Cc1ccc(S(=O)(=O)N(CCC(=O)NCc2ccccc2F)c2ccccc2)cc1 | -6 | 1 | 25* | -19 | 1
COc1ccc(-c2cc(C(=O)OC(C)C(=O)Nc3c(C)n(C)n(-c4ccccc4)c3=O)c3ccccc3n2)cc1 (stereo not drawn) | -1 | 3 | 62* | -21 | 6
COc1ccccc1-c1sc2ccccc2c1-c1ccc(OCCN2CCCCC2)cc1 | 24 | / | -4 | 20 | /
CCOc1ccc(N=C2NC(=O)S/C2=C\c2ccc(N(C)C)cc2)cc1 | 8 | 57* | 8 | 5 | 24
COc1ccccc1N(C)S(=O)(=O)c1ccc(C(=O)OCC(=O)NCC(F)(F)F)cc1 | -18 | 2 | 21 | -18 | 13
CCCn1cc(CCC(=O)Nc2ccc(Oc3cccnc3)cc2)c2ccccc21 | / | 29 | / | / | -2
COc1ccc2c(c1OC)C(=O)N1C(C(=O)O)Cc3c([nH]c4ccccc34)C21 (stereo not drawn) | -9 | 3 | 75* | -23 | 3
COc1cccc(Nc2nn3c(=O)c4ccccc4nc3s2)c1 | 14 | / | 39* | -14 | /
COc1c(C)cc(C(=O)C2CCCN(C(=O)c3ccoc3)C2)cc1C (stereo not drawn) | -13 | -38 | 51* | -15 | 3
CCCn1c(=O)c(C(=O)Nc2cccc(C)n2)c(O)c2ccccc21 | -13 | -16 | 4 | -7 | 3
CC(=O)Nc1sc(/C(C#N)=C\c2cccc(Cl)c2)nc1-c1ccc(C)cc1 | 32 | 52* | 19 | 16 | 33
O=C(O)C1CCN(S(=O)(=O)c2cccc3nsnc23)CC1 | -10 | -11 | 33 | -8 | 3
O=C(NCc1ccccc1Cl)c1ccccc1Oc1ccccc1 | -29 | 31 | 24 | -5 | 8
O=C(NCC(c1ccco1)N1CCCC1)c1ccc(S(=O)(=O)Nc2ccc(F)cc2)cc1 (stereo not drawn) | 12 | -7 | 13 | -6 | 40*
CCn1c(C)csc1=NC(=O)c1ccccc1 | -6 | 12 | 76* | -3 | 3
COc1ccc(NC(=O)COC(=O)c2cccc(S(=O)(=O)N(C)C)c2)cc1 | / | 15 | / | / | 2
SMILES | OX1R antag-1 | TAAR1 antag | OX1R antag-2 | CHO parental Ca | TAAR1 agonist
Cc1ccc(S(=O)(=O)Nn2c(O)c(C=C3N=c4ccccc4=N3)sc2=S)cc1 | -18 | 33 | 6 | -15 | 11
COc1cccc(CN2C(=O)NC3(CCCCCC3)C2=O)c1 | -15 | -4 | 0 | -4 | 5
CCc1ccc2c(c1)Sc1ccccc1CC2N1CCN(C)CC1 (stereo not drawn) | -19 | 10 | -2 | -3 | 43*
O=C(O)c1ncn(Cc2ccc(Br)cc2)c1C(=O)O | 2 | 5 | 33 | -14 | 13
Cc1ccc(CN2C(=O)[C@@H]3Cc4c([nH]c5ccccc45)C(C)(C)N3C2=O)cc1 | -14 | 16 | 15 | -18 | 12
COc1ccc(-c2c(=O)n(OC)c3ccccc3[n+]2[O-])cc1OC | -17 | 0 | 44* | -7 | 1
CN=c1c([N+](=O)[O-])nn(-c2ccc3c(c2)OCCO3)n1O | -19 | -7 | 62* | -2 | 13
C[C@H](O)[C@@H]1C(=O)N2CCc3c([nH]c4c(-c5ccccc5)cccc34)[C@@H]2C[C@@H]1N(C)C(=O)Nc1cccc2ccccc12 | / | 27 | / | / | 5
O=C(C[C@H]1C/C=C/CC[C@H](Cc2ccc(F)cc2)C(=O)O[C@H](c2ccccc2)CNC1=O)NCCO | -9 | -10 | -4 | -13 | 9
COc1cccc(OC)c1C(=O)Nc1cccc(S(=O)(=O)Nc2ccccc2Cl)c1 | -2 | 7 | 17 | -20 | 5
O=C(Nc1cccc(C(F)(F)F)c1)Oc1ccc(Cl)c2cccnc12 | 34 | 15 | 23 | 62* | 18
O=[N+]([O-])c1ccc2c(c1)nc1n2CCN(c2ccccc2)C1 | -14 | 1 | 17 | -7 | -1
CCCC(=O)Nc1ccc(C(=O)NNC(=S)NC(=O)c2cccs2)cc1 | -34 | -16 | -5 | -6 | 2
COC(=O)c1cc(=O)nc(NN=C(C)C)s1 | / | -3 | / | / | 0
O=C(N/N=C/c1cccnc1)c1ccc([N+](=O)[O-])cc1Cl | -17 | 17 | 35* | -5 | -3
CC1(C)CC(=O)C=C(c2ccccc2-c2cccc(C(N)=O)c2)C1=O | / | -4 | / | / | 1
COc1ccccc1Nc1nc(N)nc(CSc2nc(C)cc(C)n2)n1 | -13 | 2 | 11 | -16 | 12
CCn1nc([N+](=O)[O-])c(C(C#N)c2nc3cc(C(F)(F)F)ccc3s2)c(Cl)c1=O (stereo not drawn) | -2 | 1 | 62* | -10 | 3
CCOC(=O)c1c(-c2ccccc2)csc1NC(=O)CSc1nc(C)cc(C)n1 | -4 | 23 | 36 | 37* | 2
NS(=O)(=O)c1ccc(NNC(=O)c2ccc(Br)o2)c([N+](=O)[O-])c1 | 10 | -4 | 58* | -4 | 1
Cc1c(CN2CCC(CO)(CCOc3ccccc3)CC2)[nH]c2c(Cl)cccc12 | -7 | 26 | 2 | 24 | 41*
Cc1ccc2nc(-c3ccccc3)c(Cc3cccc(Cl)c3)n2c1 | / | 3 | / | / | 1
CCOC(=O)C1(Cc2ccccc2)CCCN(C2CCCC2)C1 (stereo not drawn) | -23 | 9 | -5 | -6 | 1
Cc1cc(S(=O)(=O)Nc2ccc3cn[nH]c3c2)c(C)cc1Cl | 7 | -14 | 28 | 40* | 11
O=C(Nc1ccccc1)Nc1ccc2snnc2c1 | 29 | 17 | 86* | 31 | 40*
COC(=O)[C@@H]1[C@@H](C#N)C2(c3ccccc3-c3ccccc32)N(c2ccc(Cl)cc2)N1C#N | -7 | 50* | 12 | -10 | 3
Cc1ccc(S(=O)(=O)N2CCCOC2CNC(=O)C(=O)NCCc2ccco2)cc1 (stereo not drawn) | / | -4 | / | / | 21
